These results are taken from ChEMBL document CHEMBL1123757, “Selective thromboxane synthetase inhibitors and antihypertensive agents. New derivatives of 4-hydrazino-5H-pyridazino[4,5-b]indole, 4-hydrazinopyridazino[4,5-a]indole, and related compounds” (J Med Chem, 1987).

Molecules are shown by their SMILES.

One series relates to Rattus norvegicus. Briefly: Antihypertensive activity in spontaneously hypertensive rats (SHR) measured by percentage fall in cardiac rhythm (CR) at 25 mg/kg administered perorally at 5 h. Particulars: route oral. It counts as functional, Heart. A digest of the protocol:
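Conscious SHR (Okamoto strain), 8 weeks old, male and female, 300–350 g, systolic BP ≥190 mmHg, CR 400–650 beats/min. Given ip or po at 2.5 mL/kg in normal saline or saline with 0.2% (carboxymethyl)cellulose and 1.0% Tween 80. Tail AP and CR recorded by mechanical transduction at 1, 3, 5 and 24 h, five animals per dose. Effect expressed as % fall versus control.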

The species entered for a further series is Homo sapiens. The experiment in a line: In vitro inhibition of platelet aggregation induced by adrenaline at 10e-5 M. It counts as functional. A digest of the protocol:
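Human venous blood anticoagulated with 3.8% sodium citrate (1:9). PRP from centrifugation at 800 rpm for 10 min at room temperature. Count adjusted with PPP to […]. Compound in saline with 10% ethylene glycol is added to PRP and incubated at 37 °C before the agonist. Agonists: ADP 2×10^-5 M, AA 0.6 mM, PGH2 2.8 μM, adrenaline 0.6 μM. Born absorbance aggregometry; n = 5.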

A short description of series [1]: Acute toxicity in mice was expressed as lethal dose. It is filed as organism-based. Particulars: mouse, in vivo. The method in brief: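 Swiss male mice, 20 ± 2 g, dosed ip at four or more dose levels. LD50 calculated 7 days after drug administration by probit analysis (Miller and Tainter).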

As for `COc1ccc2[nH]c3c(NN)nncc3c2c1.Cl`, the “Decrease in CR” value with Rattus norvegicus is on record as -14%. For the same compound, in the series filed under Homo sapiens, 10 µM produced 100% inhibition. Further, the LD50 (as a rule, the dose at which mortality reaches 50%) in series [1] worked out at 225 mg/kg.
